Assay: Toxicity liver stage against HepG2, at 10uM
Assay type: cell-based
Design: test concentration 10 uM, cell line HepG2-A16-CD81EGFP
Details: human, HepG2-A16-CD81EGFP cells; read-out: INHIBITION
Procedure, shortened: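 Uninfected HepG2-A16-CD81EGFP cells, 3 × 10^3 per well, 1536-well, plated on prespotted compound at 10 μM final, parasite-free screening media added to match infected plates; puromycin 10 μM positive, DMSO 0.5% negative; run in parallel with 48 h PbLuc assay at 37 °C, 5% CO2; viability by CellTiter-Glo luminescence, normalized to controls.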

SMILES | cytotoxicity at 10 µM [%]
O=C(NC[C@H]1Cn2c(-c3ccccc3)cnc2CO1)C1CC1 | -3.01
CC(C)NC(=O)[C@@H]1Cc2[nH]cnc2CN1CCCc1ccccc1 | 10.1
O[C@@H]1C[C@@H](c2nc(-c3cccnc3)no2)N(C2CCOCC2)C1 | -4.03
COc1cccc(N2CCN(C(=O)c3noc4c3CCCC4)CC2)c1 | 11.7
CN1CC=C(c2noc(CCC(=O)N3CCOCC3)n2)CC1 | -0.687
CC(=O)N1N=C(Cc2ccccc2)OC1C(=O)NCC(=O)OC(C)(C)C (stereo not drawn) | 0.15
COc1cc(OC)c(C2CC(=O)Oc3cc(C)[nH]c(=O)c32)c(OC)c1 (stereo not drawn) | -6.24
Cc1nnsc1-c1nnc2sc(C(C)C)nn12 | -9.74
CSCC(C)(O)CNS(=O)(=O)c1ccc(F)cc1 (stereo not drawn) | -8.06
Cc1cccc(NC(=O)N2CCC3(CC(=O)N(c4ccsc4)C3)C2)c1 (stereo not drawn) | 6.47
COc1cc(N2C[C@H](C(=O)NC3CC3)[C@@H]3CCO[C@@H]3C2)ncn1 | -5.47
Cn1cc(N2CCC3(CCN(C(=O)[C@H]4CCCO4)C3)C2=O)cn1 (stereo partly drawn) | 0.893
COc1ncccc1C(=O)N1CC[C@H]2C[C@@H](c3nccs3)O[C@@H]2C1 | -0.123
CSCCC(CO)NC(=O)c1ccc2[nH]/c(=N\S(C)(=O)=O)sc2c1 (stereo not drawn) | -6.96
O=C(Cn1nc(N2CCOCC2)ccc1=O)Nc1nccs1 | -1.47
COc1ccc(N2CCC(C(=O)/N=c3/[nH]ccs3)CC2)nn1 | -13.6
Cc1cccnc1NC(=O)CC1(Cn2cnnn2)CCCCC1 | -5.62
COC(=O)C1=C(C)N=C2SCC(=O)N2C1c1cn(C)nc1C (stereo not drawn) | 8.9
CNc1nc(C2CCCN(C(=O)C(C)C)C2)nc2c1CN(C)CC2 (stereo not drawn) | -16.3
CC1(C(=O)NC2CCCC2)CN(c2cnccn2)CCO1 (stereo not drawn) | -33.9
CC(=O)N1CCN(CCOc2ccc(F)cc2)CC(C(N)=O)C1 (stereo not drawn) | -38.9
CNC(=O)c1ccc(C2CCCN(C(=O)c3sc(C)nc3C)C2)nc1 (stereo not drawn) | -36.5

SMILES | cytotoxicity at 10 µM [%]
CCN1CCC(c2cncc(N(C)C)n2)CC1 | 5.12
Cc1ncccc1C(=O)Nc1cccc(C[S+](C)[O-])c1C (stereo not drawn) | 4.08
CN(C)c1ccc(C(=O)N2CCCCC2CC(N)=O)c(F)c1 (stereo not drawn) | 7.12
CC(C)c1nn(C)cc1CNCc1cccc(N(C)C)c1 | -0.509
CC(NC(=O)NCC(C)(C)O)c1ccc(-c2ccncc2)cc1 (stereo not drawn) | 7.15
CC(C)c1nnc(CN2CCCC2C(=O)OCc2ccccc2)o1 (stereo not drawn) | 2.78
CCc1cc(NCCCNS(C)(=O)=O)nc(-c2ccccn2)n1 | 1.8
COc1ccccc1CC1CCCN(CCN2CCOC2=O)C1 (stereo not drawn) | 6.93
Cc1ccc(NC(=O)N2CCN(C(=O)CC3CCCC3)CC2)s1 | 4.36
Clc1cccc(N2CCC(NCc3cc[nH]n3)C2)c1 (stereo not drawn) | 4.01
Cc1oc(NC(=O)C(C)N2CCN(C(=O)C3CC3)CC2)c(C#N)c1C (stereo not drawn) | -18.6
O=C(Nc1nncs1)N1CCC(CCc2ccc(O)cc2)CC1 | 6.81
O=C(CCn1ccccc1=O)Nc1ccc(C(=O)O)cc1 | 4.74
O=C(CNC(=O)c1c(F)cccc1Cl)Nc1ccc(F)cn1 | 8.46
CNC(=O)CN(C)C(=O)Cc1csc(C(C)C)n1 | -5.07
CSCCN(C)C(=O)C1(c2ccc(F)cc2F)CCOCC1 | 0.53
OC[C@@H](O)CN(CCC(F)(F)F)c1ncc(Br)cn1 | -8.72
Cc1cc(NC(=O)Cn2nc(C)c(C#N)c2N)ccc1Br | -6.58
CC(C)(C)OC(=O)NC1CCC(NC(=O)c2ccc[nH]2)CC1 (stereo not drawn) | -17.1
CCc1sc(-c2nnc(CNCCn3cccn3)o2)cc1C | 5.05
CCc1ccc(C(=O)O)cc1S(=O)(=O)Nc1c(C)ccn(C)c1=O | 4.28
Cc1nc(O)ccc1C(=O)NCc1ncccc1F | 7.97

SMILES | cytotoxicity at 10 µM [%]
CCCNC(=O)c1cccc(CNCc2csc(CC)n2)c1 | -10.7
CC(=O)c1ccc(S(=O)(=O)N2CCC(c3n[nH]c(C)n3)CC2)cc1 | -5.24
CC1CCN(CC(O)CN2CCn3c(nnc3C3CC3)C2)CC1 (stereo not drawn) | -2.22
CCN(CC(=O)NC)S(=O)(=O)c1cnc2c(c1)c(C)nn2C | -1.56
CCC(=O)Nc1ccc(F)c(S(=O)(=O)NC(C)(C)C)c1 | -1.74
N#Cc1ccnc(N2CCN(CC(O)c3cccc(F)c3)CC2)c1 (stereo not drawn) | 3.15
Cc1cccc(CN2CC[C@H]3OCC[C@@]3(C(=O)N3CCOCC3)C2)n1 | -1.49
CC(=O)N1CCC2(CC1)CCN(C(=O)c1ccc(F)c(C(F)(F)F)c1)C2 | -80
CC(C)c1nccc([C@@H]2C[C@@H]3CCN(Cc4ccco4)C[C@H]3O2)n1 | 1.1
CC(C)c1cc(CN(C)C(=O)CN2CCC(C(N)=O)CC2)no1 | -0.0154
O=C(CCn1cncn1)N1CCC2(CC1)[C@H](O)C[C@@H]2OCCO | -0.387
Cc1ccc(-c2cnnc(N3CCCC3c3nccs3)n2)o1 (stereo not drawn) | 3.04
Cc1noc(C)c1CN1CCCCC1CCc1ccc(O)cc1 (stereo not drawn) | -2.06
COc1cc(F)c(C(=O)NCc2ccon2)c(F)c1 | 2.13
CN1N=C(C(=O)N2CCCC(CCc3ccccc3)C2)CCC1=O (stereo not drawn) | -10.5
CC(=O)c1cc(CN2CCCC23CCN(c2ccccn2)CC3)cs1 | -7.69
Cc1cc(C)nc(NC(C)Cc2cnccn2)n1 (stereo not drawn) | 1.54
COc1ccc(CC(=O)N2CCCC(Cn3cc(CN)nn3)C2)cc1 (stereo not drawn) | 7.22
COc1ccccc1C(C(=O)O)N1CCCN(C2CCCC2)CC1 (stereo not drawn) | -9.12
Cc1cc2nc(C(C)C)cc(N3CCN(c4ccc(O)cc4)CC3)n2n1 | 10.8
O=C(NCCc1nc(-c2cccnc2)no1)c1ccc(C2CCCO2)s1 (stereo not drawn) | 11.2
CC(=O)N1CCN(C(=O)Nc2ccc(Cl)cc2)[C@H]2CS(=O)(=O)C[C@H]21 | 6.55

SMILES | cytotoxicity at 10 µM [%]
COc1cccn(C(C)C(=O)NC2CCCC2)c1=O (stereo not drawn) | 5.32
Cc1ccsc1[C@@H]1CCN(C(=O)Cn2cc3ccccc3n2)C[C@H]1O | -1.96
CCn1c(C2CCCN(Cc3cc(OC)cc(OC)c3)C2)nn(C)c1=O (stereo not drawn) | 0.0264
CN(C)S(=O)(=O)N1CC[C@]2(O)CCN(c3nccs3)C[C@@H]2C1 | -13
CN1CCC(N(CCc2ccccc2)C(=O)c2ccc(C#N)nc2)CC1 | -3.33
COc1cccc(OCC(=O)NCc2ccc3[nH]c(=O)[nH]c3c2)c1 | 2.59
CC(C)C(NC(=O)c1ccc(=O)[nH]c1)c1nnc2n1CCNCC2 (stereo not drawn) | -1.86
Fc1ccc(Oc2ccc(CNCC3CNc4ccnn4C3)cn2)cc1 (stereo not drawn) | -11.6
CCc1nccn1C1CCCN(C(=O)c2ccc3c(c2)nnn3C)C1 (stereo not drawn) | -10.6
CCc1nc(C(=O)N2CCCCC2)nn1-c1ccccc1Cl | 2.1
CCC(O)CN1CCN(C(=O)c2cnc3n[nH]c(C)c3c2)CC1 (stereo not drawn) | -5
COCCN(CCOC)C(=O)Nc1cc(C(F)(F)F)c[nH]c1=O | -4.28
CC(=O)N(Cc1ncc(C)o1)C1CCN(CCc2cccs2)C1 (stereo not drawn) | -8.85
O=C(Nc1nncs1)NC1CCN(Cc2ccccc2)C1 (stereo not drawn) | -0.397
Cc1cc(C)n(CC2CCCCN2CCC(=O)Nc2cc(C)on2)n1 (stereo not drawn) | -1.03
CC(C)c1noc(C(C)N2CCN(Cc3ccsc3)CC2)n1 (stereo not drawn) | -6.85
CC(=O)NCC1CCN(C(=O)c2csc(-c3ccc(C)cc3C)n2)CC1 | -10.8
Cc1cc(C(=O)N2CCN(C(=O)Cc3ccccn3)CC2)c(C)s1 | 6.18
O=C(c1cccc(CNS(=O)(=O)c2ccccc2F)c1)N1CCCC1 | -0.0481
CC(CNC(=O)Nc1cn[nH]c1)N1CCOCC1 (stereo not drawn) | 1.92
Cc1nc(C)n(CC2CCCN(Cc3ccc(C(N)=O)cc3)C2)n1 (stereo not drawn) | 0.818
Nc1nc(Nc2ccccc2)cc(N2CCNCC2)n1 | 1.23

SMILES | cytotoxicity at 10 µM [%]
CCOCc1nn(CC2CC2)c2c1CN(Cc1ccco1)CC2 | 2.7
Cc1nnc([C@@H]2C[C@H]3CN(C(=O)c4c(C)noc4C)C[C@H]3O2)[nH]1 | 15.2
CO[C@H]1CCN(Cc2c(C)noc2C)[C@@H]2CN(Cc3ccncc3)C[C@H]12 | 5.59
Cc1nc(Nc2nncs2)cc(C2CNC2)n1 | 5.88
c1cc(CN2CCC(c3ccc4c(c3)OCO4)CC2)ccn1 | -5.21
O=C1CC[C@H]2[C@H](CCN2c2ccccn2)N1CC1CCOCC1 | -36.4
O=C(Nc1cnccn1)[C@@H]1CCO[C@@H]2CCN(Cc3ccsc3)C[C@@H]21 | -77.1
c1ccc(CN2CCc3ncnc(-c4ccoc4)c3CC2)nc1 | -79
O=C(c1cscn1)N1CC[C@@H]2[C@@H]1CCN2C1CCOC1 (stereo partly drawn) | 4.19
CCOC(=O)c1n[nH]cc1-c1cncn1CCn1nc(C)c(C)c1C | -35.3
N#Cc1cccc(C(=O)N2CC[C@H]3[C@H]2CCN3CC2CC2)c1 | 3.03
c1cncc(CN2C[C@H]3CCC[C@@H](CNc4cnccn4)[C@H]3C2)c1 | -2.1
CC(C)N1CCc2c(c(COc3cccnc3)nn2CC2CC2)C1 | 6.49
O=C(CCn1c(C(F)(F)F)cc2cccnc21)N1CCCC1 | -21.5
Cc1noc(C)c1CN1CCOC2(CCCN(c3nncs3)C2)C1 (stereo not drawn) | -2.82
CS(=O)(=O)NC1CC2(CCN(CCF)CC2)Oc2ccccc21 (stereo not drawn) | -2.68
c1cnc(NCc2cncc3c2CCN(Cc2cccnc2)C3)nc1 | -68.5
CC(C)N(C)Cc1cncc2c1CCN(C(=O)c1cccc(C#N)c1)C2 | 4.01
C=c1ncsc1=C1NC(c2cccc(CN3CCOCC3)c2)=NO1 | -11.3
CC(C)=CCN1C(=O)[C@@H]2CC[C@H]1CN(c1ncccn1)C2 | 9.14
